High-throughput results (PubChem)
CHRM4 agonist = agonists of human muscarinic M4 receptor (CHRM4) | CHO-K1 hM4/Gqi5, Fluo-8 calcium fluorescence; vehicle 0%, full acetylcholine response 100% | 360,000 tested, 0.14% active | AID 624127 | activation, % at 3 µM | P08173;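 active = activation above the run mean over all test wells plus 3 SD, cut at about 32% in these data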;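 also: peak over basal fluorescence ratio per well then scaled between controls; 0% = DMSO wells and 100% = acetylcholine at EC100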
CHRM5 PAM = potentiates acetylcholine response at human M5 receptor; P08912; CHO-K1 hM5, Fluo-8 calcium, ACh EC20 PAM; 0% = ACh EC20, 100% = ACh EC100; activation, % at 3 µM; 360,000 tested, 0.3% active;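 active = activation above the run cutoff, the mean activation of all test compounds plus 3 SD, cut at about 18% in these data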
Target sequence (P08912 whole entry, looked up): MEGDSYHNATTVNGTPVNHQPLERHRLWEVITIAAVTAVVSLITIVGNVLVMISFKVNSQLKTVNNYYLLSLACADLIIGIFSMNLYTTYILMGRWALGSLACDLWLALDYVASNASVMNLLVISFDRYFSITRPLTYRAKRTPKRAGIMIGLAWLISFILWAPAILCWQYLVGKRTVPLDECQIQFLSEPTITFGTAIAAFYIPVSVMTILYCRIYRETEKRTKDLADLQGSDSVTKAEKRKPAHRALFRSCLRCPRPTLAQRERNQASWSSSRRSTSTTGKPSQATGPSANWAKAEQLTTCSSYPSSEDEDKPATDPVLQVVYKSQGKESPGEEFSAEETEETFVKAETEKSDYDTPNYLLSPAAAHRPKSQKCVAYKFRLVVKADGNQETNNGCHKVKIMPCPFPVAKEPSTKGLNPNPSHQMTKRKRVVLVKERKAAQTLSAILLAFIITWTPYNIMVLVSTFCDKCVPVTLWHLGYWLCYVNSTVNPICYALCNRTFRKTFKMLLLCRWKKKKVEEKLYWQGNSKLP
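system = human M5 receptor in CHO-K1 cells | compound = one concentration, 3 µM final (nominal) | schedule = Post-acetylcholine fluorescence recording 140 s | signal = Fluo-8 calcium dye fluorescence, kinetic read | benchmarks = low control EC20 acetylcholine (0%), high control EC100 acetylcholine (100%) | repeats = singlicate, one well per test compound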
CHRM4 antagonist = antagonists of human muscarinic M4 receptor (CHRM4); P08173; CHO-hM4 cells, ACh EC80, Fluo-8 calcium fluorescence; inhibition, % at 3 µM; 360,000 tested, 0.73% active;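 active = inhibition above its plate's cutoff, the mean inhibition of sample wells plus 3 SD, cut at about 27% in these data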;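 also: 0% = acetylcholine EC80 with DMSO and 100% = DMSO without agonist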
M5 ag = agonists of human muscarinic M5 receptor (CHRM5); P08912; CHO-K1 hM5 cells, Fluo-8 calcium fluorescence; 0% DMSO wells, 100% maximal acetylcholine response; activation, % at 3 µM; 360,000 tested, 0.19% active; AID 624037;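 active = activation above the run's mean over test compounds plus 3 SD, cut at about 23% in these data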;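 also: signal is peak over basal fluorescence ratio across the kinetic read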
CHRM4 PAM = positive allosteric modulators of human muscarinic M4 receptor | P08173 | CHO-K1 hM4/Gqi5, Fluo-8 calcium fluorescence, ACh EC20; 0% = ACh EC20, 100% = maximal ACh | activation, % at 3 µM | 360,000 tested, 0.4% active | AID 624126;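 active = activation above its plate's cutoff, the mean activation of sample wells plus 3 SD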
M5 antag = blocks acetylcholine activation of human M5 receptor. inhibition, % at 3 µM. 360,000 tested, 0.59% active. AID 624040. P08912. CHO-hM5 cells, Fluo-8 calcium fluorescence, ACh EC80;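 active = inhibition above a per-plate cutoff, the mean of that plate's test compounds plus 3 SD, cut at about 27% in these data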;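 also: 0% = acetylcholine EC80 with DMSO and 100% = DMSO without agonist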
Active calls of the source: *; + = active, no number. Hits are enriched below; roughly 1.8% of the tested compounds scored in any of these assays.

SMILES | CHRM4 agonist | CHRM5 PAM | CHRM4 antagonist | M5 ag | CHRM4 PAM | M5 antag
COc1ccc(Br)cc1/C(C)=N/NC1=NCCN1 | 11 | -17 | 2 | 47* | -9 | 30*
CC1(c2ccc(OC(F)F)cc2)NC(=O)N(CC(=O)Nc2ccc(Cl)cc2F)C1=O (configuration not stated) | 31 | 4 | 3 | 30* | -3 | 3
CCCOc1ccc(OC(=O)c2ccc(Br)o2)cc1 | 76* | -4 | 3 | 9 | 12 | -2
NC(=O)c1ccc[n+](CC(=O)c2ccc(F)cc2)c1 | 2 | 1 | -2 | 0 | 11 | -4
CCOC(=O)c1cc(-c2ccc3c(c2)OCCO3)n[nH]1 | -1 | 14 | -17 | 6 | 27* | -13
O=C(CCNC(=O)c1ccc(Br)cc1)NCc1ccco1 | 2 | 1 | -5 | 3 | 5 | -17
COc1ccc(/C=C\C(=O)O[C@@H]2C(O)C(O[C@@H]3OC(C)[C@H](O[C@@H]4OCC(O[C@H]5O[C@H](CO)[C@@H](O)C(O)C5O)C(O)C4O)C(O)C3O)[C@H](OC(=O)[C@]34CCC(C)(C)C[C@@H]3C3=CCC5[C@@]6(C)CC(O)C(O[C@@H]7OC(CO)C(O)[C@H](O)[C@H]7O)[C@@](C)(C(=O)O)C6CC[C@@]5(C)[C@]3(CO)CC4)O[C@H]2C)cc1 (some centres not stated) | 147* | -27 | 79* | 50* | -14 | 48*
Cc1cc(S(=O)(=O)c2ccc(Cl)cc2)nc(S(=O)(=O)c2ccc(Cl)cc2)c1C#N | 3 | 11 | 88* | 7 | -13 | 8
CC(C)CNC(=O)NC(=O)COc1ncnc2sccc12 | 1 | -4 | 12 | 2 | 28* | 6
O=C(COC(=O)CCC1CCCC1)Nc1ccccc1OC(F)F | 4 | 4 | 3 | -2 | 22* | 6
c1ccc(CC2CCN(C3=Nc4cccc5cccc3c45)CC2)cc1 | 7 | -28 | 27* | -13 | -18 | 17
CCCCCc1ccc(OCCC[n+]2ccccc2)c(CCCCC)c1 | 0 | -30 | 32* | -21 | -48 | 32*
COc1ccc(NC(=O)/C(C#N)=C\c2ccc(N3CCOCC3)o2)cc1 | 37* | -23 | 14 | 120* | -22 | 39*
COC(=O)C1=CN(Cc2cccs2)C=C(C(=O)OC)C1c1cccc(Cl)c1 | -1 | -21 | 8 | -10 | -7 | 9
Cc1ccccc1Cc1c(C)nc2nc(SCC(=O)NCCCN3CCCCC3)nn2c1C | 2 | -4 | 15 | -8 | -21 | -1
CC(=O)OC[C@]1(OC(C)=O)C[C@@]23CC[C@H]4[C@@](C)(CCC[C@@]4(C)C(=O)O)[C@@H]2CC[C@@H]1C3 | 1 | -2 | -1 | -1 | 2 | 7
CN(C)CCCNc1oc(/C=C/c2ccccc2)nc1C#N | 1 | 32* | -5 | 3 | 4 | 24
COc1ccccc1C(=O)NCCC(=O)NCC(c1ccccc1)N(C)C (configuration not stated) | 0 | -1 | 2 | 0 | -2 | 4
CCCC(=O)Nn1cnc2c(c1=O)C1(CCCCC1)Cc1ccccc1-2 | 0 | -3 | 4 | -6 | -3 | 6
N#CCCN(Cc1ccccc1)C(=S)Nc1ccccc1 | 2 | 8 | -10 | -4 | 21* | 1
Cc1cc(C)n2nc(SCC(=O)N3CCCC3)nc2n1 | 1 | 24* | -12 | 4 | 8 | -13
Cc1ccc(S(=O)(=O)N2CCCN(C(=O)CNC(=O)c3cccc(C)c3)CC2)cc1 | 23 | -11 | 14 | 9 | -9 | 9
CCCCCc1ccc(OCCOCCn2c[n+](C)c3ccccc32)c(CCCCC)c1 | 2 | -10 | 58* | -10 | -19 | 21
CC(C)CC(=O)Nc1nnc(SCC(=O)NC2CCCCC2)s1 | 0 | 2 | 3 | -4 | 6 | 9
Cc1cc2cc(CNC(=S)NC3CCCCC3)ccc2[nH]1 | 2 | -2 | -9 | 1 | 11 | 6
SMILES | CHRM4 agonist | CHRM5 PAM | CHRM4 antagonist | M5 ag | CHRM4 PAM | M5 antag
Cc1cccc(C)c1NC(=O)CNC(=O)CNC(=O)c1ccc2c(c1)OCO2 | 0 | -1 | -11 | 4 | 23* | 8
COc1ccc(C(=O)NC[C@H]2O[C@@H](n3cnc4c(N)ncnc43)[C@H](O)[C@@H]2O)cc1OC | 1 | 3 | -6 | 2 | 5 | -4
O=C(c1ccc(-c2nc3ccccc3s2)o1)N1CCN(c2ccccc2O)CC1 | 9 | -17 | -1 | -5 | -5 | 34*
O=C(O)c1ccccc1COc1ccccc1Cl | 0 | 1 | -1 | 0 | 0 | 5
CC1=C(C(=O)OCC2CCCO2)C(c2ccncc2)C2=C(CCCC2=O)N1 (configuration not stated) | 0 | 8 | 0 | -3 | 2 | -6
O=C(c1cccc(S(=O)(=O)N2CCOCC2)c1)N1CCN(C/C=C/c2ccccc2)CC1 | 5 | -49 | -5 | -12 | -14 | 39*
CCSc1nnc(-c2ccccc2N=Cc2c(C)[nH]n(-c3ccccc3)c2=O)c(=O)[nH]1 | 1 | -3 | -5 | 4 | 3 | 2
Cn1c(=O)c2[nH]c(CCCCc3nc4ccccc4[nH]3)nc2n(C)c1=O | 7 | 0 | 0 | 0 | 0 | 10
O=C(O)c1ccc(NS(=O)(=O)c2ccc(Cl)c(C(=O)Nc3ccccc3)c2)cc1 | 1 | 0 | -10 | 2 | 2 | 7
CC(=NNc1nc2ccccc2o1)c1ncccn1 | 6 | -20 | 58* | 6 | -1 | 51*
O=c1cc2c(nn1Cc1cccc(Cl)c1)-c1ccccc1CC2 | -1 | 2 | 3 | -9 | -2 | -2
Cc1ccc(OCCC(=O)OCC(=O)c2ccc3c(c2)NC(=O)CO3)cc1 | 6 | 4 | -6 | 3 | 12 | -2
O=C(/C=C/c1ccco1)Nc1ccc2nc3n(c(=O)c2c1)CCCC3 | 0 | -5 | -4 | -3 | -1 | 5
CCN(c1ccc(C)cc1C)S(=O)(=O)c1nnc(NC(=O)c2ccco2)s1 | 6 | 0 | -23 | -3 | 1 | -5
Cc1cccc2c1NC(=O)/C2=C\C(=O)c1cccs1 | 2 | 5 | -5 | 13 | -9 | 8
CC(C)NC(=O)CCCc1ccccc1 | 2 | 7 | -1 | 4 | 29* | -4
